Results reported in publication PMC5672925 (British Journal of Cancer, 2017).
“Also recorded” adds a separate entry of the source.

Assays:
[1] = Plasma pharmacokinetics of KW-2478 in phase I, cycle 1; format: in vivo, human
[2] = system: patients with relapsed/refractory MM; assay: Safety: treatment-related adverse events; format: in vivo, human
How it was run: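 Safety population was all patients receiving ≥1 dose. AEs were graded by CTCAE v4.0; treatment-related meant possibly, probably or definitely drug-related per investigator. Vital signs, vision, peripheral neuropathy, haematology and chemistry were checked at screening, on days 1, 4, 8, 11 and 16–18 of each cycle, at end of treatment and at 30-day follow-up. Phase I screening included slit-lamp retinal examination.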

[3] = system: relapsed/refractory multiple myeloma; format: in vivo, human; conditions: comparison with historical single-agent BTZ
How it was run: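 Response graded by IMWG criteria, with minimal response added per ASH-FDA panel. Assessed in evaluable phase II patients plus phase I patients at RP2D (KW-2478 175 mg m−2 i.v. over 1 h, 30 min after BTZ 1.3 mg m−2 bolus, days 1, 4, 8, 11 of 21-day cycles). Duration of response ran from first CR/PR/MR to PD or death. PFS ran from treatment day 1 to PD or death. Both by Kaplan–Meier.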

[4] = system: patients with advanced, relapsed/refractory B-cell malignancies (predominantly with MM); conditions: ref Yong et al, 2016, cited from earlier work
[5] = system: MM models; conditions: cited from earlier work
[6] = system: patients with relapsed/refractory MM; assay: Phase I dose escalation; format: in vivo, human; conditions: days 1, 4, 8, 11 every 3 weeks, up to KW-2478 175 mg m^−2 plus BTZ 1.3 mg m^−2
How it was run: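 DLT window was cycle 1, graded by CTCAE v4.0. DLT was related non-haematologic grade ≥3 toxicity (controllable GI events excepted) or grade 4 haematologic toxicity (neutropenia ≤5 days excepted).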

[7] = system: relapsed and/or refractory MM; conditions: ref Richardson et al, cited from earlier work
[8] = large-scale phase III trials, 2005, Orlowski et al, 2007

SMILES: CCc1c(O)cc(O)c(C(=O)c2ccc(OCCN3CCOCC3)c(OC)c2)c1CC(=O)N(CCOC)CCOC [KW-2478]
- Mean CL, range ([1]; 130 mg m^−2 dose): 25.9 to 33.3 L/h
- Mean CL, range ([1]; 175 mg m^−2 dose): 32.2 to 62.0 L/h
- Effect of increase in BTZ dose on KW-2478 pharmacokinetics ([1]; co-administered BTZ 1 vs 1.3 mg m^−2): did not affect
- Accumulation ([1]; day 11 vs day 1, cycle 1): Accumulation did not occur
- Ocular safety ([2]; in combination with BTZ): did not raise any ocular safety concerns
- Effect on toxicity of BTZ in the combination regimen ([2]; in vivo): did not enhance the toxicity of BTZ
- Contribution of KW-2478 to the efficacy of BTZ alone [3]: insufficient evidence that KW-2478 added to the efficacy of BTZ alone
- Single-agent clinical activity [4]: modest single-agent activity; also recorded: preliminary signs of clinical activity were seen
- Tolerability ([4]; single agent): well tolerated
- Antitumour activity ([5]; KW-2478 alone, ref Nakashima et al, 2010): exhibits antitumour activity
- Antitumour activity in MM cells in the presence of bone marrow stromal cells ([5]; ref Juliger et al, 2008): retained
- Maximum tolerated dose (MTD) [6]: not reached

SMILES: CC(C)C[C@H](NC(=O)[C@H](Cc1ccccc1)NC(=O)c1cnccn1)B(O)O [BTZ, bortezomib]
- ORR, BTZ alone (reference) ([7]; SUMMIT trial, 2006): 35%
- Median PFS, single-agent BTZ [7, 8]: ~6 months
- ORR, single-agent BTZ [7, 8]: ~40%
